Data from ChEMBL document CHEMBL4325926, “Potent Antimalarial 2-Pyrazolyl Quinolone bc 1 (Qi) Inhibitors with Improved Drug-like Properties” (ACS Med Chem Lett, 2018).
≈ marks a conversion by molar mass, not a printed value. Blank lines part the entries; values can stand above or below the compound they belong to. Calls of active or inactive are those of the source. The rule behind the calls is not given here.

Key:
Plasmodium falciparum [1] = experiment: Antimalarial activity against chloroquine-sensitive Plasmodium falciparum 3D7 measured after 48 hrs by SYBR green1 dye based fluorescence assay; type: functional, organism-based; conditions: 3D7, 48 h
[2] = Aqueous solubility of the compound in pH 7.4 phosphate buffered saline; type: physicochemical
In short: (§1)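 In vitro DMPK measurements performed by an external DMPK group. Aqueous solubility measured in pH 7.4 PBS buffer. Protein binding measured in human plasma.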

Plasmodium falciparum [3] = experiment: Antimalarial activity against chloroquine-resistant Plasmodium falciparum W2 measured after 48 hrs by SYBR green1 dye based fluorescence assay; type: functional, organism-based; conditions: W2, 48 h
[4] = Inhibition of recombinant Plasmodium falciparum NDH2 expressed in Escherichia coli using NADH as substrate
HepG2 = experiment: Cytotoxicity against human HepG2 cells after 24 hrs by MTT assay; type: cell-based; conditions: HepG2, 24 h
[5] = Therapeutic index, ratio of IC50 for human HepG2 cells to IC50 for chloroquine-sensitive Plasmodium falciparum 3D7
Plasmodium falciparum [6] = experiment: Antimalarial activity against chloroquine-resistant Plasmodium falciparum TM90C2B harboring Y268S mutant measured after 48 hrs by SYBR green1 dye based fluorescence assay; type: functional, organism-based
Plasmodium falciparum [7] = experiment: Antimalarial activity against Plasmodium falciparum TX13 expressing yeast dihydroorotate dehydrogenase at >1000 nM; type: functional, organism-based
[8] = Inhibition of Plasmodium falciparum cytochrome bc1 complex using cytochrome-c as substrate and decylubiquinol as donor by spectrophotometric method
[9] = Protein binding in human plasma; type: ADME, cell-free; conditions: read-out: PPB; in short: as §1

Structure (SMILES): Cc1c(-c2cnn(Cc3ccc(OC(F)(F)F)cc3)c2)[nH]c2ccc(Cl)cc2c1=O
- IC50 (Plasmodium falciparum [1]): 0.11 µM

Structure (SMILES): COc1ccc2c(=O)cc(-c3ccn(Cc4ccc(OC(F)(F)F)cc4)n3)[nH]c2c1
- IC50 (Plasmodium falciparum [1]): 0.541 µM

Structure (SMILES): Cc1c(-c2cnn(Cc3ccc(OC(F)(F)F)cc3)c2)[nH]c2ccccc2c1=O
- solubility [2]: 0.1 µM (≈ 0.0399 µg/mL)
- IC50 (Plasmodium falciparum [3]): 0.033 µM
- IC50 (Plasmodium falciparum [1]): 0.1 µM
- IC50 [4]: 0.837 µM
- IC50 (HepG2): 13 µM
- selectivity ratio [5]: 130

Structure (SMILES): Cc1c(-c2cnn(Cc3ccc(OC(F)(F)F)cc3)c2)[nH]c2ccc(F)cc2c1=O
- IC50 (Plasmodium falciparum [1]): 0.054 µM

Structure (SMILES): Cc1c(-c2ccn(Cc3ccc(OC(F)(F)F)cc3)n2)[nH]c2ccccc2c1=O
- solubility [2]: 0.4 µM (≈ 0.16 µg/mL)
- IC50 (Plasmodium falciparum [3]): 0.049 µM
- IC50 (Plasmodium falciparum [1]): 0.27 µM
- IC50 (Plasmodium falciparum [6]): 0.3 µM
- IC50 [4]: 0.068 µM
- IC50 (HepG2): 21.2 µM
- selectivity ratio [5]: 79

Structure (SMILES): COc1ccc2c(=O)c(Cl)c(-c3cnn(Cc4ccc(OC(F)(F)F)cc4)c3)[nH]c2c1
- IC50 (Plasmodium falciparum [3]): 0.011 µM
- Activity (Plasmodium falciparum [7]): inactive
- IC50 (Plasmodium falciparum [1]): 0.091 µM
- IC50 (Plasmodium falciparum [6]): 0.11 µM

Structure (SMILES): COc1ccc2c(=O)c(C)c(-c3cnn(Cc4ccc(OC(F)(F)F)cc4)c3)[nH]c2c1
- solubility [2]: 0.3 µM (≈ 0.129 µg/mL)
- IC50 (Plasmodium falciparum [3]): 0.015 µM
- IC50 (Plasmodium falciparum [1]): 0.033 µM
- IC50 [8]: 0.00075 µM
- IC50 (Plasmodium falciparum [6]): 0.5 µM
- IC50 [4]: 1 µM
- IC50 (HepG2): 11 µM
- selectivity ratio [5]: 333

Structure (SMILES): Cc1c(-c2cnn(Cc3ccc(OC(F)(F)F)cc3)c2)[nH]c2cc(F)ccc2c1=O
- IC50 (Plasmodium falciparum [1]): 0.08 µM

Structure (SMILES): O=c1c(Cl)c(-c2cnn(Cc3ccc(OC(F)(F)F)cc3)c2)[nH]c2ccccc12
- solubility [2]: 0.01 µM (≈ 0.0042 µg/mL)
- IC50 (Plasmodium falciparum [3]): 0.014 µM
- IC50 (Plasmodium falciparum [1]): 0.166 µM
- IC50 (HepG2): 28.4 µM
- fraction unbound [9]: < 0.001
- selectivity ratio [5]: 171

Structure (SMILES): Cc1c(-c2cnn(Cc3ccc(OC(F)(F)F)cc3)c2)[nH]c2cc(C(F)(F)F)ccc2c1=O
- IC50 (Plasmodium falciparum [1]): 0.81 µM

Structure (SMILES): C=C(C)[C@H]1Cc2c(ccc3c2O[C@@H]2COc4cc(OC)c(OC)cc4[C@@H]2C3=O)O1 [ROTENONE]
- IC50 (HepG2): 1.52 µM

Structure (SMILES): COc1ccc2c(=O)c(Cl)c(-c3ccn(Cc4ccc(OC(F)(F)F)cc4)n3)[nH]c2c1
- IC50 (Plasmodium falciparum [1]): 0.376 µM

Structure (SMILES): O=C1C(O)=C([C@H]2CC[C@H](c3ccc(Cl)cc3)CC2)C(=O)c2ccccc21 [ATOVAQUONE]
- IC50 (Plasmodium falciparum [3]): 0.0003 µM
- IC50 [4]: 10 µM

Structure (SMILES): Cc1c(-c2ccc(Cc3ccc(OC(F)(F)F)cc3)cc2)[nH]c2ccccc2c1=O
- solubility [2]: 0.03 µM (≈ 0.0123 µg/mL)

Structure (SMILES): CC/C(=C(\c1ccccc1)c1ccc(OCCN(C)C)cc1)c1ccccc1 [TAMOXIFEN]
- IC50 (HepG2): 12 µM

Continued, in another order:

- IC50 (Plasmodium falciparum [1]): 0.69 µM
Structure (SMILES): O=c1cc(-c2cnn(CCN3CCOCC3)c2)[nH]c2ccccc12

- solubility [2]: 0.2 µM (≈ 0.0827 µg/mL)
- IC50 (Plasmodium falciparum [1]): 0.088 µM
Structure (SMILES): CCc1c(-c2cnn(Cc3ccc(OC(F)(F)F)cc3)c2)[nH]c2ccccc2c1=O
- IC50 (HepG2): 19.3 µM
- selectivity ratio [5]: 219

- IC50 (Plasmodium falciparum [1]): > 1 µM
Structure (SMILES): Cc1c(-c2cnn(CCc3ccc(OC(F)(F)F)cc3)c2)[nH]c2ccccc2c1=O

- IC50 (Plasmodium falciparum [1]): > 1 µM
Structure (SMILES): Cc1c(-c2ccc(-c3cnn(CCN4CCOCC4)c3)cc2)[nH]c2ccccc2c1=O

- IC50 (Plasmodium falciparum [1]): > 1 µM
Structure (SMILES): Cc1c(-c2ccc(-c3cnn(CCN4CCOCC4)c3)nc2)[nH]c2ccccc2c1=O

- IC50 (Plasmodium falciparum [1]): 0.089 µM
Structure (SMILES): CCOC(=O)c1c(-c2cnn(Cc3ccc(OC(F)(F)F)cc3)c2)[nH]c2ccccc2c1=O

- IC50 (Plasmodium falciparum [1]): 0.419 µM
Structure (SMILES): COc1ccc2c(=O)cc(-c3cnn(Cc4ccc(OC(F)(F)F)cc4)c3)[nH]c2c1

- IC50 (Plasmodium falciparum [1]): 0.074 µM
Structure (SMILES): O=c1cc(-c2cnn(Cc3ccc(OC(F)(F)F)cc3)c2)[nH]c2ccccc12

- IC50 (Plasmodium falciparum [1]): 0.299 µM
Structure (SMILES): CC(C)c1c(-c2cnn(Cc3ccc(OC(F)(F)F)cc3)c2)[nH]c2ccccc2c1=O

- IC50 (Plasmodium falciparum [1]): 0.58 µM
Structure (SMILES): O=c1cc(-c2cnn(Cc3ccc(C(F)(F)F)nc3)c2)[nH]c2ccccc12

- IC50 (Plasmodium falciparum [1]): 0.05 µM
Structure (SMILES): Cc1c(-c2cnn(Cc3ccc(OC(F)(F)F)cc3)c2)[nH]c2cc(Cl)ccc2c1=O

- IC50 (Plasmodium falciparum [1]): 0.16 µM
Structure (SMILES): O=c1cc(-c2cnn(Cc3ccc(F)cc3)c2)[nH]c2ccccc12
